From the M2OR odorant receptor database
Changes are numbered by the printed parent chain.

Legend:
Conditions in all cases: stereoisomer not certain
[1] = molecular target: T1, OR10S1 (Homo sapiens) (UniProt Q8NGN2)
T1 sequence (whole entry): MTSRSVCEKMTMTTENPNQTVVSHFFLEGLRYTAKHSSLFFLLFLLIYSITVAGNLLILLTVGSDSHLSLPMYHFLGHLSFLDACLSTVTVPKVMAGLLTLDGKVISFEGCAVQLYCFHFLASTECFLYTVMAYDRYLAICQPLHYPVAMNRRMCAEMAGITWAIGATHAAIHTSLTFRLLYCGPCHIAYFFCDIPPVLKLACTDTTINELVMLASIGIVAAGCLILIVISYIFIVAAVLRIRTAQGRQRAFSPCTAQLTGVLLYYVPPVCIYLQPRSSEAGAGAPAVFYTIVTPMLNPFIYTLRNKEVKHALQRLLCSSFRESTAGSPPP
Procedure, shortened: (§1)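 Whether a receptor–molecule pair is responsive (active) rests on the original authors' judgment that its measured signal was statistically different from baseline. Pairs without that judgment are non-responsive (inactive). Sources used varied assay methods, commonly transient luciferase assays in mammalian cell lines.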

[2] = molecular target: T2, OR10R2 (Homo sapiens) (UniProt Q8NGX6)
T2 sequence (whole entry): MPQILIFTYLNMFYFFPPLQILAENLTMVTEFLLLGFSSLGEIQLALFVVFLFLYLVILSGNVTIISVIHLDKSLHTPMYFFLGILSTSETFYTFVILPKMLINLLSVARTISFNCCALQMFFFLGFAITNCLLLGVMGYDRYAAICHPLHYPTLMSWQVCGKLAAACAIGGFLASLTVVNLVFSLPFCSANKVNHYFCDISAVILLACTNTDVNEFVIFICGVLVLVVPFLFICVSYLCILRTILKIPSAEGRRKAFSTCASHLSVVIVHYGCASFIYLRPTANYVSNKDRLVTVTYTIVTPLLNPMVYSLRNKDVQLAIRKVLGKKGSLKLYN
Procedure, shortened: as §1

[3] = molecular target: T3, OR10T2 (Homo sapiens) (UniProt Q8NGX3)
T3 sequence (whole entry): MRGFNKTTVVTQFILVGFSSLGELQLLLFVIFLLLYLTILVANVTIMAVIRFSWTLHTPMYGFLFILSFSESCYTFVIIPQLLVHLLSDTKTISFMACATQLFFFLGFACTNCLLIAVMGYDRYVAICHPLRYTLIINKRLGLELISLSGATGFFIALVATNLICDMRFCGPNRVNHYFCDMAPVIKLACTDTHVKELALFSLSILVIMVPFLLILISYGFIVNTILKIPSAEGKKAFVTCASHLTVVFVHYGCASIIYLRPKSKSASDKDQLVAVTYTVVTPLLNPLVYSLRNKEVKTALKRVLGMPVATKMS
Procedure, shortened: as §1

[4] = molecular target: T4, OR10V1 (Homo sapiens) (UniProt Q8NGI7)
T4 sequence (whole entry): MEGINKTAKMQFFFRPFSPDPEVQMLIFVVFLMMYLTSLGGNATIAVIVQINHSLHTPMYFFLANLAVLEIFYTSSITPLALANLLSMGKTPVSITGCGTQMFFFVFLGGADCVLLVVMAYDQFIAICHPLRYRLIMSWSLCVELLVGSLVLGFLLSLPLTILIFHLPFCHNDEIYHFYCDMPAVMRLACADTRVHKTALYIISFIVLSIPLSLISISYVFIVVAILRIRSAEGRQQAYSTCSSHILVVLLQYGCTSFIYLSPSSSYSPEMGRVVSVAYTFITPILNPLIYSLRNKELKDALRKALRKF
Procedure, shortened: as §1

[5] = molecular target: T5, OR10W1 (Homo sapiens) (UniProt Q8NGF6)
T5 sequence (whole entry): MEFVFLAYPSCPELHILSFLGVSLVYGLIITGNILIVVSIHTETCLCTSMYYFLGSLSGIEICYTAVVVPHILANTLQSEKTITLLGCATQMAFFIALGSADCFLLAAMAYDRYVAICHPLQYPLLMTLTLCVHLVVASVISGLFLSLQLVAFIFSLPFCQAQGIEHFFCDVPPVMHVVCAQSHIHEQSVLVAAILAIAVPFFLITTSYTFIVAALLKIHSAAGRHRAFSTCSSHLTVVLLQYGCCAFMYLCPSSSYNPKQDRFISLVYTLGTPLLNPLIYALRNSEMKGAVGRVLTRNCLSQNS
Procedure, shortened: as §1

[6] = molecular target: T6, OR10X1 (Homo sapiens) (UniProt Q8NGY0)
T6 sequence (whole entry): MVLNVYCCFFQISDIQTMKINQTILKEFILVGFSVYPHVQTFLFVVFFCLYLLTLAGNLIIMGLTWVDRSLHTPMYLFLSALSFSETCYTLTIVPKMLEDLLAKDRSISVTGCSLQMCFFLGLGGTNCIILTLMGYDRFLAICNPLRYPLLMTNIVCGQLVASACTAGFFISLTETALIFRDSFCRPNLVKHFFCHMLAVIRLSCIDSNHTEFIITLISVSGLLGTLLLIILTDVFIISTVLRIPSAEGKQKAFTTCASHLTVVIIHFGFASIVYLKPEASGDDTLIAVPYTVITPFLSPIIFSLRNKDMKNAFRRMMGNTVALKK
Procedure, shortened: as §1

[7] = molecular target: T7, OR10Z1 (Homo sapiens) (UniProt Q8NGY1)
T7 sequence (whole entry): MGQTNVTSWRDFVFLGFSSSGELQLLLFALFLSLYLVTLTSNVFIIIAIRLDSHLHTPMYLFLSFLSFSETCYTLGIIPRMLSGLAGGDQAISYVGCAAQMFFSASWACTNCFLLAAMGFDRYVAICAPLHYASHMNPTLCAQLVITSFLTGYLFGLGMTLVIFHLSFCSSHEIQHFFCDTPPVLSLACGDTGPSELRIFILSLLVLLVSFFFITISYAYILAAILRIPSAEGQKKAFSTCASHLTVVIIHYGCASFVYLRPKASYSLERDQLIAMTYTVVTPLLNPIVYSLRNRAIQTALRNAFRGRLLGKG
Procedure, shortened: as §1

[8] = molecular target: T8, OR11A1 (Homo sapiens) (UniProt Q9GZK7)
T8 sequence (whole entry): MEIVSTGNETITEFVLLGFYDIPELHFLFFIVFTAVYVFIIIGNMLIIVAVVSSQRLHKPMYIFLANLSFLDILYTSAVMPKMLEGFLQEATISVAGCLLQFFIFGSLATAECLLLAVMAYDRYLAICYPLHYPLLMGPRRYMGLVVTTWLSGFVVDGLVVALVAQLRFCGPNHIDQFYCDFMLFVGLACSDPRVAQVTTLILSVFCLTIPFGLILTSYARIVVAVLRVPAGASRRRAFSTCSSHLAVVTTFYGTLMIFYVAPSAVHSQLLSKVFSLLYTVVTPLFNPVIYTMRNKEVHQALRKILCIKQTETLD
Procedure, shortened: as §1

[9] = molecular target: T9, OR11G2 (Homo sapiens) (UniProt Q8NGC1)
T9 sequence (whole entry): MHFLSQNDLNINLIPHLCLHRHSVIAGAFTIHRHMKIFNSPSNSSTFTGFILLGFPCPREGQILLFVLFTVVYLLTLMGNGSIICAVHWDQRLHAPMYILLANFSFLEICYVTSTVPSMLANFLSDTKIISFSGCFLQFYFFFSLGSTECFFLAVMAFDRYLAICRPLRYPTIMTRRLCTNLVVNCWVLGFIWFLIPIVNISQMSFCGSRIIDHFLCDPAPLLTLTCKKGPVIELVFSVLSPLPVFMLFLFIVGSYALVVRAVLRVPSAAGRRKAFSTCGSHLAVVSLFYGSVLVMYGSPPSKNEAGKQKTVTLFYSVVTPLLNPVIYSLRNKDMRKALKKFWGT
Procedure, shortened: as §1

[10] = molecular target: T10, OR11H1 (Homo sapiens) (UniProt Q8NG94)
T10 sequence (whole entry): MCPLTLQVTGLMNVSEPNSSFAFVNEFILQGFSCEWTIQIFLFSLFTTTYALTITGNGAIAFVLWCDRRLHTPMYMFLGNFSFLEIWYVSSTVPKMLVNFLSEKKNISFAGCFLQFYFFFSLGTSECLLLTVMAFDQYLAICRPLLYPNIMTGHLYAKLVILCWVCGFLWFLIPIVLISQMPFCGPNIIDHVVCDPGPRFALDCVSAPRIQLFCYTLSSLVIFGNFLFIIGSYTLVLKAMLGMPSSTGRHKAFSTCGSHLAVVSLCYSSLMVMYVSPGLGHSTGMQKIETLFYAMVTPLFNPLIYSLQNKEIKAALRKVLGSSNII
Procedure, shortened: as §1

[11] = molecular target: T11, OR11H12 (Homo sapiens) (UniProt B2RN74)
T11 sequence (whole entry): T10 sequence (whole entry) with S33T, R68W, Y156C, M240V
Procedure, shortened: as §1

[12] = molecular target: T12, OR11H2 (Homo sapiens) (UniProt Q8NH07)
T12 sequence (whole entry): T10 sequence (whole entry) with Q7H, T49I, M181K, R199L, M240V, S269P
Procedure, shortened: as §1

[13] = molecular target: T13, OR11H4 (Homo sapiens) (UniProt Q8NGC9)
T13 sequence (whole entry): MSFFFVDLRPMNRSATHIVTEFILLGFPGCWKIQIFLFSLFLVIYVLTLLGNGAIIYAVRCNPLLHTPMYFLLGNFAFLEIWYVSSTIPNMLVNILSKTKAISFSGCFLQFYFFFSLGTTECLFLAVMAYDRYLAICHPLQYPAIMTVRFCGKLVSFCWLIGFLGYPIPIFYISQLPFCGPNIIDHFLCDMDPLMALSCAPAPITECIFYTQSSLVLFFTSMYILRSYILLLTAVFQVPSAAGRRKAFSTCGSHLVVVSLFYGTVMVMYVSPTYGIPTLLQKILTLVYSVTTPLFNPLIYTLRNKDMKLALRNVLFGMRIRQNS
Procedure, shortened: as §1

[14] = molecular target: T14, OR11H6 (Homo sapiens) (UniProt Q8NGC7)
T14 sequence (whole entry): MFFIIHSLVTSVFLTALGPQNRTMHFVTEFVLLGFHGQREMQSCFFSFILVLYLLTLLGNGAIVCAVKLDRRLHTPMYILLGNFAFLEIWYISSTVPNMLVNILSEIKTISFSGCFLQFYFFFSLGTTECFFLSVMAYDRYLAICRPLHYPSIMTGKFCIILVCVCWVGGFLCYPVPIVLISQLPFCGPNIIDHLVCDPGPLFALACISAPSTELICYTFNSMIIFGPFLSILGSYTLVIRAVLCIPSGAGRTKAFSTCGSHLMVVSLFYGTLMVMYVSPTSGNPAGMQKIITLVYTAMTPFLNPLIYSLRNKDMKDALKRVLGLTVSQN
Procedure, shortened: as §1

[15] = molecular target: OR11H7 (Homo sapiens) (UniProt Q8NGC8)
Procedure, shortened: as §1

[16] = molecular target: T15, OR11L1 (Homo sapiens) (UniProt Q8NGX0)
T15 sequence (whole entry): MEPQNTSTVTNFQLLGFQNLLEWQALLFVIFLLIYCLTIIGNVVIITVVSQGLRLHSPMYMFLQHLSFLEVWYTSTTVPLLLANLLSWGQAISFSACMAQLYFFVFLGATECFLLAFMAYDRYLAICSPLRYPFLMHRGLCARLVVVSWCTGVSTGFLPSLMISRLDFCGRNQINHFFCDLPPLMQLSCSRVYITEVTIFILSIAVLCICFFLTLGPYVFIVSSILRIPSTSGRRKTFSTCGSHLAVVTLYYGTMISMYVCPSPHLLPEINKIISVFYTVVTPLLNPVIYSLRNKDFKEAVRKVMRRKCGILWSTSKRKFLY
Procedure, shortened: as §1

[17] = molecular target: OR12D1 (Homo sapiens) (UniProt P0DN82)
Procedure, shortened: as §1

[18] = molecular target: T16, OR12D2 (Homo sapiens) (UniProt P58182)
T16 sequence (whole entry): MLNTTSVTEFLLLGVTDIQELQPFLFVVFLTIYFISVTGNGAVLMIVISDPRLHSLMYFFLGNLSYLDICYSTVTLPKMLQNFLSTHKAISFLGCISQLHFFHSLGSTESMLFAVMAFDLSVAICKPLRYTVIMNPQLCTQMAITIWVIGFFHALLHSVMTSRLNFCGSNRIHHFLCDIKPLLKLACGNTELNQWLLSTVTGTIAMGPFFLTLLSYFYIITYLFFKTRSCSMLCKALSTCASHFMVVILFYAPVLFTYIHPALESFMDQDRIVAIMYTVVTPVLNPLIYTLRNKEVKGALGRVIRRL
Procedure, shortened: as §1

[19] = molecular target: T17, OR12D3 (Homo sapiens) (UniProt Q9UGF7)
T17 sequence (whole entry): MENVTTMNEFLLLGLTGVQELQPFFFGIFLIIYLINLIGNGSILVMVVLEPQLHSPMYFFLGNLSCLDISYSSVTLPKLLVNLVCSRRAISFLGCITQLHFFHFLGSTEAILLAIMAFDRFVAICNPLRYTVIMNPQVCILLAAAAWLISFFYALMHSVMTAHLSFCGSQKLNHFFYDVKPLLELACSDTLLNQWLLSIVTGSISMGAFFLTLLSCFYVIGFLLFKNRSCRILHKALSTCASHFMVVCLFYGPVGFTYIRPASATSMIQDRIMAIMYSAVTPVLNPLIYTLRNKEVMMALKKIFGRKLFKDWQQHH
Procedure, shortened: as §1

[20] = molecular target: T18, OR13A1 (Homo sapiens) (UniProt Q8NGR1)
T18 sequence (whole entry): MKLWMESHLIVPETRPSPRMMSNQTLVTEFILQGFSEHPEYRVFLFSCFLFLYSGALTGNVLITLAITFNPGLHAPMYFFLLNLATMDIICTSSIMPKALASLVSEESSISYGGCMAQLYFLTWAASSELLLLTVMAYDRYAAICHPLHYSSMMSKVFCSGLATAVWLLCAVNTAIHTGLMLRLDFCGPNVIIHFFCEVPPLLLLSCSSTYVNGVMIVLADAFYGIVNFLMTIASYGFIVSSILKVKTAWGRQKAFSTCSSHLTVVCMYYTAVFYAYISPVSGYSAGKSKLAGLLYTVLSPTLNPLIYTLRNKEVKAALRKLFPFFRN
Procedure, shortened: as §1

Measured: odorant receptor agonist call;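 also: active if original authors judged signal statistically different from baseline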

Chain of OR11H7 (Homo sapiens) (Q8NGC8 whole entry): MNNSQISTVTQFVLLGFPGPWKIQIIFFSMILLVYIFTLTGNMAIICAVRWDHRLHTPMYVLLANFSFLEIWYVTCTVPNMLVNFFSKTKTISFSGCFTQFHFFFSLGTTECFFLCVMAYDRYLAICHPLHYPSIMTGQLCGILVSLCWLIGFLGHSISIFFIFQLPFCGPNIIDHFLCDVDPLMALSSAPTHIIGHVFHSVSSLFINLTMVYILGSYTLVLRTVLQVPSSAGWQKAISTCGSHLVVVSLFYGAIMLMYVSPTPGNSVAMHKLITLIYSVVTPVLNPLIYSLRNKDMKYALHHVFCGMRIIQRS
Chain of OR12D1 (Homo sapiens) (P0DN82 as listed by the source): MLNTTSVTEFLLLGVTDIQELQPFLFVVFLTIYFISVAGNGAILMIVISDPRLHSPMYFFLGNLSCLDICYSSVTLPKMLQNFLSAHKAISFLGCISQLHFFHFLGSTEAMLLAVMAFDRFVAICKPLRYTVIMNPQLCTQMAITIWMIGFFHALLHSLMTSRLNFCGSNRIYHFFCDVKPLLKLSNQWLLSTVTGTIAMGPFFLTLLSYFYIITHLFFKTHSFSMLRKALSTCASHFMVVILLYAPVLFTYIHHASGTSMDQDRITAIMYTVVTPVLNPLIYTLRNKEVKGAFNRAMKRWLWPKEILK

CCCCCCCC(=O)OCC
inactive: [1]

CCC(=O)O
inactive: [1]

CC1CCCCCCCCCCCCC(=O)C1 (configuration not stated)
inactive: all assays above
